Measured values reported in paper PMC4839537 (Biochemical pharmacology, 2016).
Numbered stars: 1 amine (or outer) side, 2 acyl side, 3 side chain; on linkers, the order of the positions; unused ones are H or OH. Bridge positions count the residues as written; N and C are the ends. Square brackets hold non-standard residues; d marks the D form. Peptide text beside a SMILES is read from it. * marks the point of attachment. Leu(3R-OH,Nα-propionyl) = CCC(=O)N[C@H](C(=O)*)[C@H](O)C(C)C; X2 = CC(=O)NC(C(=O)OC(C(C)C)C(N[*:1])C(=O)[*:2])C(O)C(C)C; X1 = CC(C)[C@@H](O[*:3])[C@H](N[*:1])C(=O)[*:2]; NMeT = CN[CH](C(=O)O)[CH](C)O; dPhLac = O=C(O)[C@H](O)Cc1ccccc1; PhLac = O=C(O)[CH](O)Cc1ccccc1; NMeA = CN[CH](C)C(=O)O; NMeDha = C=C(NC)C(=O)O

Key:
P2Y1R = P2Y1R (Homo sapiens, UniProt P47900); type: cell-based
M3 muscarinic receptor = M3 muscarinic receptor (Homo sapiens, UniProt P20309); type: cell-based
recombinant human A2AAR = recombinant human A2AAR (Homo sapiens, UniProt P29274); test: CGS21680-induced cAMP accumulation in CHO cells expressing the A2AAR; type: cell-based; conditions: data not shown
How it was run: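 CHO cells stably expressing human A2AAR were grown in DMEM with 10% FBS, penicillin/streptomycin and glutamine, then plated in 96-well plates overnight. Cells were pretreated with test compound (300 nM) for 30 min or with pertussis toxin (200 ng/ml) overnight. Agonist was then added with rolipram (10 μM). Supernatant was removed, cells were lysed in 0.3% Tween-20, and cAMP was measured by AlphaScreen.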

[1] = cited from earlier work
Gαq-coupled P2Y1R = Gαq-coupled P2Y1R (Homo sapiens, UniProt P47900); test: Akt1/2/3 phosphorylation in 1321N1 cells expressing the P2Y1R; type: cell-based; conditions: UBO-QIC 100 nM
How it was run: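 1321N1 astrocytoma cells expressing human P2Y1R were seeded at 30,000 cells/100 μl in complete medium. After attachment they were serum-starved overnight, pretreated with test compound (100 nM) for 30 min, then given agonist in Hank's buffered salt solution for 20 min. Lysed cells were assayed for p-Akt1/2/3 (Ser473) by AlphaScreen SureFire. Mean ± SEM of 3 independent experiments in duplicate.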

human A1AR (Gi-coupled) = human A1AR (Gi-coupled) (Homo sapiens, UniProt P30542); type: cell-based
endogenous A1AR = endogenous A1AR (Mesocricetus auratus, UniProt A0A1U8BVR4); type: cell-based, Syrian hamster
Gαi subunits = conditions: cited from earlier work
platelet aggregation = conditions: cited from earlier work
endogenous human P2Y1R = endogenous human P2Y1R (Homo sapiens, UniProt P47900); type: cell-based
Gi-coupled P2Y12R = Gi-coupled P2Y12R (Homo sapiens, UniProt Q9H244); type: cell-based
[2] = system: Gαq-coupled T1R1/T1R3 heterodimeric taste receptor; conditions: MIN6 cells; cited from earlier work
Gα16 = conditions: 1 μM; cited from earlier work
M2 muscarinic receptor = M2 muscarinic receptor (Homo sapiens, UniProt P08172); type: cell-based
ERK1/2 activation = ERK1/2 activation mediated through various GPCRs; type: cell-based
How it was run: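 CHO (A1AR, M2, M3) or 1321N1 (P2Y1R) cells were seeded at 30,000 cells/100 μl and serum-starved overnight after attachment. Pretreatment was test compound or GO6983 (10 μM) for 30 min, or pertussis toxin (200 ng/ml) overnight. Agonists in Hank's buffered salt solution were applied for 5 min. Cells were lysed and p-ERK1/2 (Thr202/Tyr204) was read by AlphaScreen SureFire.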

A1AR = A1AR (Homo sapiens, UniProt P30542); type: cell-based
[3] = biological target: recombinant human A2BAR (Gαs) (Homo sapiens, UniProt P29275); type: cell-based
P2Y1R (Gq-coupled) = P2Y1R (Gq-coupled) (Homo sapiens, UniProt P47900); type: cell-based
P2Y12R (Gi-coupled) = P2Y12R (Gi-coupled) (Homo sapiens, UniProt Q9H244); type: cell-based
[4] = biological target: M2 muscarinic receptor (Gi-coupled) (Homo sapiens, UniProt P08172); type: cell-based
Gi-coupled A1AR = Gi-coupled A1AR (Homo sapiens, UniProt P30542); type: cell-based
[5] = biological target: recombinant human M3 muscarinic receptor (Gαq) (Homo sapiens, UniProt P20309); type: cell-based
Gβγ = conditions: 10 μM, 5 min pretreatment; compared with PTX 50 ng/ml for 6 h; cited from earlier work
Gα15 = conditions: cited from earlier work
Gαq [6] = conditions: cited from earlier work
Gαq [7] = conditions: 10 μM, 5 min pretreatment; cited from earlier work

Chain of P2Y1R (Gq-coupled) (P47900 whole entry): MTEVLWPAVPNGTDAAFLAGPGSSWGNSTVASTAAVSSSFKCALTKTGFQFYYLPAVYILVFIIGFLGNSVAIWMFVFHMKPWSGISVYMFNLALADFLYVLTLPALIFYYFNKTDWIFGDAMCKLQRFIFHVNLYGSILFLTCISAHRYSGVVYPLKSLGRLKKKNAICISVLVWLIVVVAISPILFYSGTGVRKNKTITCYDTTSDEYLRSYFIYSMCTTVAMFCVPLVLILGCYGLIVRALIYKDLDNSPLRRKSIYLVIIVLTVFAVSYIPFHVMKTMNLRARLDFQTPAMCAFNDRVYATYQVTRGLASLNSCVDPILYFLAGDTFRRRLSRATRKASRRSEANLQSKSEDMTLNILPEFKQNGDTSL
Chain of P2Y1R (P47900 whole entry): as above
Chain of human A1AR (Gi-coupled) (P30542 whole entry): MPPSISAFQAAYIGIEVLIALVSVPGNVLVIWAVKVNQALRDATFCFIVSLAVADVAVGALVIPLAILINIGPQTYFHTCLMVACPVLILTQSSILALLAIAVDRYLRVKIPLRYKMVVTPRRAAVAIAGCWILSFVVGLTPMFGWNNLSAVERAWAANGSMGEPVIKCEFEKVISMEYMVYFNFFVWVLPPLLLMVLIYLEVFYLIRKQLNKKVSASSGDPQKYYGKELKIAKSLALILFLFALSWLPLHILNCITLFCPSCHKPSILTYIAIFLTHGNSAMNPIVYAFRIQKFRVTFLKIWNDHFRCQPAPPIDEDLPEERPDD
Chain of M2 muscarinic receptor (Gi-coupled) (P08172 whole entry): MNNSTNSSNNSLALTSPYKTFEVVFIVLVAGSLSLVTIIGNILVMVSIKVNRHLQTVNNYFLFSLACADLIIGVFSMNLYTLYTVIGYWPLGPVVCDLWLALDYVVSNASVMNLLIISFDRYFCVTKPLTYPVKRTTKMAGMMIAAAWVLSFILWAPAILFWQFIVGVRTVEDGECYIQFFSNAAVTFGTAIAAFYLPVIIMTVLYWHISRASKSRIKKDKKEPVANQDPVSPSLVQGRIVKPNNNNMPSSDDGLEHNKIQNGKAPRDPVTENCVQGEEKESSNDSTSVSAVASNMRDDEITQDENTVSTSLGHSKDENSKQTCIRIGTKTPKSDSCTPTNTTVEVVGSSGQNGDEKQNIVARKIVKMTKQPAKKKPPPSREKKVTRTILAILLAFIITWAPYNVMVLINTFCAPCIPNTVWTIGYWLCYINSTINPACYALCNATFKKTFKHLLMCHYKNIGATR
Chain of Gi-coupled P2Y12R (Q9H244 whole entry): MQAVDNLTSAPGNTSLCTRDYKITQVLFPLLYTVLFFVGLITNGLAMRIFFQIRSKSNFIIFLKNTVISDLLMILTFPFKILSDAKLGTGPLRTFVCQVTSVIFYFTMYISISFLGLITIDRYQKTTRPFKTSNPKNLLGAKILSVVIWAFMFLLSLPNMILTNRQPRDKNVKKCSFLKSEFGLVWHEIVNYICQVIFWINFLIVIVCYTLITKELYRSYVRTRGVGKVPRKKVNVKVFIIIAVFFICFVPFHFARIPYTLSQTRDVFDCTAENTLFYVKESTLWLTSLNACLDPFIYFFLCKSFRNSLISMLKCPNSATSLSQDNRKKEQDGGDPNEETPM
Chain of P2Y12R (Gi-coupled) (Q9H244 whole entry): as above
Chain of Gαq-coupled P2Y1R (P47900 whole entry): as the sequence (P47900 whole entry) above
Chain of endogenous human P2Y1R (P47900 whole entry): as above
Chain of Gi-coupled A1AR (P30542 whole entry): as the sequence (P30542 whole entry) above
Chain of A1AR (P30542 whole entry): as above
Chain of recombinant human A2BAR (Gαs) (P29275 whole entry): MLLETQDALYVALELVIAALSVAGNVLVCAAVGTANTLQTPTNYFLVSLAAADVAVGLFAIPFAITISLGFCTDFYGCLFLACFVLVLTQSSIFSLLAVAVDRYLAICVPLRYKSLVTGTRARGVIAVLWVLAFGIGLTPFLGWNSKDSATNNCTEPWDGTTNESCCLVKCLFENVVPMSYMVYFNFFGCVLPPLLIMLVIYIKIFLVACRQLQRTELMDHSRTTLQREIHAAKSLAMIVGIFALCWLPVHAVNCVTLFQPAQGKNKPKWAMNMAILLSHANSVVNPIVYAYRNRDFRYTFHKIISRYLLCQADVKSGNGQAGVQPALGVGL
Chain of M2 muscarinic receptor (P08172 whole entry): as the sequence (P08172 whole entry) above
Chain of endogenous A1AR (A0A1U8BVR4 1-326): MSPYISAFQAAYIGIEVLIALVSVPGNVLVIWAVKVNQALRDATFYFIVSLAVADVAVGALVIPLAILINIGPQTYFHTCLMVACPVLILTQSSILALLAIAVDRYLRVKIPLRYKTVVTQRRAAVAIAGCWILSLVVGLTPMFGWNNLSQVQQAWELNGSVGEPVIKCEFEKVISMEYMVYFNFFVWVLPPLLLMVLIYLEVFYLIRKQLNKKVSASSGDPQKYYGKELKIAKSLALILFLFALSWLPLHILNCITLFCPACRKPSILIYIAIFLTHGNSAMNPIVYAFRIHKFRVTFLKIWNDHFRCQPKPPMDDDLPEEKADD
Chain of recombinant human A2AAR (P29274 whole entry): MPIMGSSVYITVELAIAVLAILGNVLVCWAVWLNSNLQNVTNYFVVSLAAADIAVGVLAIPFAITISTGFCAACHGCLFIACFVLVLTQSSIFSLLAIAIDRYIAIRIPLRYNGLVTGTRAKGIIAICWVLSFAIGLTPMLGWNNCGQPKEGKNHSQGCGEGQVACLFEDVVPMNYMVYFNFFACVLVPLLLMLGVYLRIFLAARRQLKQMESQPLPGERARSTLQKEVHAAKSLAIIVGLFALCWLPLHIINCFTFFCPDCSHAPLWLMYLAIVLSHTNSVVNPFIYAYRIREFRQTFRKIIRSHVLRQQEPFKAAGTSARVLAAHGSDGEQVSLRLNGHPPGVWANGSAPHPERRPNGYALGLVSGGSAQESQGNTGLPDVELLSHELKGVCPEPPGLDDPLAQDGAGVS
Chain of M3 muscarinic receptor (P20309 whole entry): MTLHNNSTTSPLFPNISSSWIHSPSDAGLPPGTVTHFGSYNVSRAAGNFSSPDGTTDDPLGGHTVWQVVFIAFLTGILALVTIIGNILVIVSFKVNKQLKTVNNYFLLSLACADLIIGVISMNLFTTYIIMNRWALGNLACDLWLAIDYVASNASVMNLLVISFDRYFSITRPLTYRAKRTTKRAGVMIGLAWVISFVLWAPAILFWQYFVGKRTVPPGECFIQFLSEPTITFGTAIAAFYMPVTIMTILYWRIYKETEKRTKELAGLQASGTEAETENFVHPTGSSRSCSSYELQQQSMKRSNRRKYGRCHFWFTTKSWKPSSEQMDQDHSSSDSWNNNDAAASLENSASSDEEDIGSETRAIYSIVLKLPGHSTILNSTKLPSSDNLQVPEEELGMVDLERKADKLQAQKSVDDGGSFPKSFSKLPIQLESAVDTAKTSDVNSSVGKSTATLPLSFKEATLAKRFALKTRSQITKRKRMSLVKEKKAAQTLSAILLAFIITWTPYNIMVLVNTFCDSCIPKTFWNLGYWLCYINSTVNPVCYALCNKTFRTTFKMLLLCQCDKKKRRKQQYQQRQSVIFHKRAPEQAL
Chain of recombinant human M3 muscarinic receptor (Gαq) (P20309 whole entry): as above

SMILES: COc1ccc2c(c1)c(C1=C(c3c[nH]c4ccccc34)C(=O)NC1=O)cn2CCCN(C)C [GO6983, 3-[1-[3-(dimethylamino)propyl]-5-methoxy-1H-indol-3-yl]-4-(1H-indol-3-yl)-1H-pyrrole-2,5-dione]
- Effect on ERK1/2 phosphorylation (P2Y1R): completely blocked
- Effect on ERK1/2 phosphorylation (M3 muscarinic receptor): completely blocked

SMILES: C=C1C(=O)N[C@@H](C)C(=O)N(C)[C@@H](C)C(=O)N[C@@H]([C@H](OC(=O)[C@@H](NC(=O)CC)[C@H](O)C(C)C)C(C)C)C(=O)N(C)[C@@H]([C@@H](C)OC)C(=O)O[C@H](C(C)C)[C@H](NC(C)=O)C(=O)O[C@H](Cc2ccccc2)C(=O)N1C [UBO-QIC, L-threonine, (3R)-N-acetyl-3-hydroxy-L-leucyl-(αR)-α-hydroxybenzenepropanoyl-2,3-didehydro-N-methylalanyl-L-alanyl-N-methyl-L-alanyl-(3R)-3-[[(2S,3R)-3-hydroxy-4-methyl-1-oxo-2-[(1-oxopropyl)amino]pentyl]oxy]-L-leucyl-N,O-dimethyl-, (7→1)-lactone] (Ac-[X1][dPhLac][NMeDha]A[NMeA][X1](Leu(3R-OH,Nα-propionyl))[NMeT](Me); ester 1-C)
- Effect on CGS21680-induced cAMP accumulation (recombinant human A2AAR): did not affect
- Effect on blood pressure [1]: decrease blood pressure
- Effect on 2MeSADP-induced Akt1/2/3 phosphorylation (Gαq-coupled P2Y1R): completely inhibited
- Block of the maximal agonist effect in ERK1/2 phosphorylation (P2Y1R): ≤ 30%
- Effect on agonist effects (calcium) (human A1AR (Gi-coupled)): completely blocked
- Effect on calcium responses (human A1AR (Gi-coupled)): completely blocked
- Effect on CPA-induced intracellular calcium mobilization (endogenous A1AR): completely blocked
- Effect on phosphorylation of protein kinase B (Akt) (Gαi subunits): no effect
- Effect on platelet aggregation (platelet aggregation): inhibit platelet aggregation
- Effect on MRS2365-mediated calcium transients (endogenous human P2Y1R): antagonizes
- Effect on Akt1/2/3 activity (Gi-coupled P2Y12R): no effect
- Effect on the maximum effect of 2MeSADP-stimulated Akt activity (Gi-coupled P2Y12R): modest but significant inhibition
- Effect on ERK1/2 stimulation [2]: only partially reduced
- Effect on Gα16 (Gα16): could inhibit Gα16
- Block of the maximal agonist effect in ERK1/2 phosphorylation (M2 muscarinic receptor): ≤ 30%
- Effect on ERK1/2 activation (ERK1/2 activation; UBO-QIC 10 nM, initial experiment): little if any effect
- Effect on agonist concentration-response curves, ERK1/2 (ERK1/2 activation; in all cases (P2Y1, A1AR, M2, M3)): somewhat non-parallel right shift
- Block of the maximal agonist effect in ERK1/2 phosphorylation (A1AR): ≤ 30%
- Effect of inhibitor on NECA-induced cAMP accumulation [3]: did not show any effect
- Effect on agonist effects (calcium) (P2Y1R (Gq-coupled)): completely blocked
- Effect on calcium responses (P2Y1R (Gq-coupled)): completely blocked
- Effect on agonist effects (calcium) (P2Y12R (Gi-coupled)): completely blocked
- Effect on calcium responses (P2Y12R (Gi-coupled)): completely blocked
- Effect on agonist effects (calcium) [4]: completely blocked
- Effect on calcium responses [4]: completely blocked
- Effect on Akt1/2/3 activity (Gi-coupled A1AR): no effect
- Effect of inhibitor on carbachol-induced Ca2+ transients [5]: completely blocked

SMILES: C=C1C(=O)NC(C)C(=O)N(C)C(C)C(=O)NC(C(OC(=O)C(NC(C)=O)C(O)C(C)C)C(C)C)C(=O)N(C)C(C(C)OC)C(=O)OC(C)C(NC(C)=O)C(=O)OC(Cc2ccccc2)C(=O)N1C (stereo not drawn) [YM-254890] (Ac-T[PhLac][NMeDha]A[NMeA][X2][NMeT](Me); ester 1-C; configuration not given here)
- Inhibition of fMLP-induced Ca2+ mobilization (Gβγ): to a lesser extent than pertussis toxin
- Effect on Gα15-mediated Ca2+ release (Gα15): only a small effect
- Effect on release of GDP from Gαq (Gαq [6]): inhibits the release of GDP from Gαq
- Inhibition of UTP-mediated Ca2+ release (Gαq [7]): much larger inhibition
